{
  "source": "ChEMBL document CHEMBL2346641",
  "about": "“Discovery of disubstituted piperidines and homopiperidines as potent dual NK1 receptor antagonists-serotonin reuptake transporter inhibitors for the treatment of depression” (Bioorg Med Chem, 2013)",
  "key": {"[1]": {"experiment": "Ratio of drug level in brain to serum in gerbil at 30 mg/kg, ip after 36 mins", "type": "ADME, organism-based", "design": "dose 30 mg/kg, route intraperitoneal", "conditions": "gerbillinae", "summary_of_the_method": "(§1)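 Gerbils given single IP dose in 100% PEG-400 (0.1–30 mg/kg); brain and serum sampled 36 min post-dose, matching the interval from dosing to end of forced swim test. Drug concentrations (nM) measured in each matrix and brain-to-serum ratio calculated; mean of n = 3 with SD.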"}, "[2]": {"target": "Sodium-dependent noradrenaline transporter (Homo sapiens, UniProt P23975)", "sequence (P23975 whole entry)": "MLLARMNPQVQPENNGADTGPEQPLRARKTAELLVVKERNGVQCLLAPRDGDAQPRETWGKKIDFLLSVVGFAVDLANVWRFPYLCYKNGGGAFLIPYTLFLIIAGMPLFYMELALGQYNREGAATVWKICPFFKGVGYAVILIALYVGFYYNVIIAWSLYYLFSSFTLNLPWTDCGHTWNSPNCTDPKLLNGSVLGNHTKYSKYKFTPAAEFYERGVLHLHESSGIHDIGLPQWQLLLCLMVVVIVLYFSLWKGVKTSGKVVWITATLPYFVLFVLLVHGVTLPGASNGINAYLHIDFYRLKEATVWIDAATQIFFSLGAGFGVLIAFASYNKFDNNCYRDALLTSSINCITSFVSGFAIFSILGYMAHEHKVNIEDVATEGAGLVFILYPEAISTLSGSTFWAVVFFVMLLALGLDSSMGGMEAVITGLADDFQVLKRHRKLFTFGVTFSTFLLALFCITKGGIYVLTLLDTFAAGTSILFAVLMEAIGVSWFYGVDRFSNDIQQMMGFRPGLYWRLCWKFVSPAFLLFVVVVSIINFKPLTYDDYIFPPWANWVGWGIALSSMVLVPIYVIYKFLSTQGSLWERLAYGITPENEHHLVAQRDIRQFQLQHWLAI", "experiment": "Inhibition of NET (unknown origin) at 10 uM", "summary_of_the_method": "(§2)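 Screened at 10 µM in a commercial panel of over 70 receptors. Significance threshold set at ≥50% inhibition.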"}, "[3]": {"experiment": "Ratio of drug level in brain to serum in gerbil at 3 mg/kg, ip after 36 mins", "type": "ADME, organism-based", "design": "dose 3 mg/kg, route intraperitoneal", "conditions": "gerbillinae", "summary_of_the_method": "as §1"}, "[4]": {"target": "T1, 5-hydroxytryptamine receptor 2C (Homo sapiens, UniProt P28335)", "T1 sequence (P28335 whole entry)": "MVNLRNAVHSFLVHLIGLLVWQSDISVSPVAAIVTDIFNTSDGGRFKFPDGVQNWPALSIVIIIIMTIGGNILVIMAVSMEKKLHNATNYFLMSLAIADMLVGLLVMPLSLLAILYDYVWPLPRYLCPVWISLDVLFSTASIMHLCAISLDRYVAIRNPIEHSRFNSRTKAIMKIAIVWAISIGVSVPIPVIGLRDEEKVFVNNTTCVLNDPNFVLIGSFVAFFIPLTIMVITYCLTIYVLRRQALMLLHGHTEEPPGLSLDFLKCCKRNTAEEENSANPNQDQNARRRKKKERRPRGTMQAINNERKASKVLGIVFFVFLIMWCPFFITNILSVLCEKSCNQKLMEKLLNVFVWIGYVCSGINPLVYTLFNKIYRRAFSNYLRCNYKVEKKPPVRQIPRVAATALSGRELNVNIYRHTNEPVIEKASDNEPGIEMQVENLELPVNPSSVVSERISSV", "experiment": "Inhibition of 5HT2C receptor (unknown origin)"}, "[5]": {"target": "Sodium-dependent dopamine transporter (Homo sapiens, UniProt Q01959)", "sequence (Q01959 whole entry)": "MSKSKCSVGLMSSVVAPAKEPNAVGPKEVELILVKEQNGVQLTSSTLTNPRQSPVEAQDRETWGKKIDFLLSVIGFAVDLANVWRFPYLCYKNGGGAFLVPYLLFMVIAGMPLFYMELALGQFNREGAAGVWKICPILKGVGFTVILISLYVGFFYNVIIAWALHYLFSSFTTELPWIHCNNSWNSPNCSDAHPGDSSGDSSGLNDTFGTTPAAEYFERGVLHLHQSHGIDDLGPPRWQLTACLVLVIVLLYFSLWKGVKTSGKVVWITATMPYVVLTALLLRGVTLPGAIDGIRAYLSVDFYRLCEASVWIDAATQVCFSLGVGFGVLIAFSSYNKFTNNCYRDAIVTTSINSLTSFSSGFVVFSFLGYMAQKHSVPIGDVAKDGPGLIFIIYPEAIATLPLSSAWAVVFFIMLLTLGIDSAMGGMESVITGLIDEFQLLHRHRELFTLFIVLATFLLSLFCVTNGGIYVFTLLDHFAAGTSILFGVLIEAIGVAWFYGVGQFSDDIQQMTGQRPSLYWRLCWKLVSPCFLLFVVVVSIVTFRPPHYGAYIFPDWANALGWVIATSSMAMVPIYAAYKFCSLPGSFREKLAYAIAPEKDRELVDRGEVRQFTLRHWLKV", "experiment": "Inhibition of DAT (unknown origin) at 10 uM", "summary_of_the_method": "as §2"}, "[6]": {"experiment": "Drug uptake in gerbil serum at 0.3 mg/kg, ip after 36 mins", "type": "ADME, organism-based", "design": "dose 0.3 mg/kg, route intraperitoneal", "conditions": "gerbillinae, read-out: Drug uptake", "summary_of_the_method": "(§3)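 Gerbils given IP doses as a solution in 100% PEG-400. Brain and serum sampled 36 min post-injection, covering the time from dosing to the end of the behavioral test. Values are means (n = 3) with SD.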"}, "[7]": {"experiment": "Drug uptake in gerbil serum at 30 mg/kg, ip after 36 mins", "type": "ADME, organism-based", "design": "dose 30 mg/kg, route intraperitoneal", "conditions": "gerbillinae, read-out: Drug uptake", "summary_of_the_method": "as §3"}, "Substance-K receptor": {"target": "T2, Substance-K receptor (Homo sapiens, UniProt P21452)", "T2 sequence (P21452 whole entry)": "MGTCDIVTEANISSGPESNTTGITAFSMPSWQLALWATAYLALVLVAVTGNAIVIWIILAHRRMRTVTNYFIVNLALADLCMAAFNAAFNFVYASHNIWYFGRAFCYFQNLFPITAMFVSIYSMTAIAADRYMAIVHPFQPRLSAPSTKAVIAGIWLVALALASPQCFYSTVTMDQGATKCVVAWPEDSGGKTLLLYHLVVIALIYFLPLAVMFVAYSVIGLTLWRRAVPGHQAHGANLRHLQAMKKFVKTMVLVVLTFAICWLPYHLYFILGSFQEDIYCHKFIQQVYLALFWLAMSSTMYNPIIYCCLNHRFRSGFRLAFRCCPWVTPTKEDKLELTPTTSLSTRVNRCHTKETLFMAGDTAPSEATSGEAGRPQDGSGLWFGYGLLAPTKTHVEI", "experiment": "Inhibition of NK2 receptor (unknown origin)"}, "[8]": {"experiment": "Binding affinity to gerbil NK1 receptor", "design": "species or system Gerbillinae"}, "[9]": {"target": "Sodium-dependent serotonin transporter (Homo sapiens, UniProt P31645)", "sequence (P31645 whole entry)": "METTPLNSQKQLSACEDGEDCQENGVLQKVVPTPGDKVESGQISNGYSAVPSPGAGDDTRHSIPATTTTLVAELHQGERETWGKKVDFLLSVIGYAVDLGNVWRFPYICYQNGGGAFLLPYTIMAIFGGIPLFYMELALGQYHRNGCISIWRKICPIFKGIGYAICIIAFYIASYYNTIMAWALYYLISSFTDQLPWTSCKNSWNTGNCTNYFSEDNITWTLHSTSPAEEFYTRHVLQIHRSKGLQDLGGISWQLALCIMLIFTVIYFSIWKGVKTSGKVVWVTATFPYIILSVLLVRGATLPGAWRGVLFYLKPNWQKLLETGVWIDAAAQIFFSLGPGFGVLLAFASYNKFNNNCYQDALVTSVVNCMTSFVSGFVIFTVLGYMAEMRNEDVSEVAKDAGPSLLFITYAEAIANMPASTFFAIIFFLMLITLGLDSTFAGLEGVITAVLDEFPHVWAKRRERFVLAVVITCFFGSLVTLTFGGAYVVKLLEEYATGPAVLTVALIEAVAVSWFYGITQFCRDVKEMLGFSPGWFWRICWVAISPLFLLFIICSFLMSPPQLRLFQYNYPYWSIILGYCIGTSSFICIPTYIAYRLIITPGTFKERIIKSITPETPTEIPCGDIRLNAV", "type": "cell-based, HEK293"}, "[10]": {"experiment": "Drug uptake in gerbil serum at 3 mg/kg, ip after 36 mins", "type": "ADME, organism-based", "design": "dose 3 mg/kg, route intraperitoneal", "conditions": "gerbillinae, read-out: Drug uptake", "summary_of_the_method": "as §3"}, "[11]": {"experiment": "Drug uptake in gerbil brain at 10 mg/kg, ip after 36 mins", "type": "ADME, organism-based", "design": "dose 10 mg/kg, route intraperitoneal", "conditions": "gerbillinae, read-out: Drug uptake", "summary_of_the_method": "as §3"}},
  "note": "pIC50: −log10 of the molar value. The source made the active and inactive calls.",
  "data": [
    {"smiles": "FC(F)(F)c1cc(COCC2(c3ccccc3)CCNCC2)cc(C(F)(F)F)c1", "values": [
      {"measurement": "Kp at 0.6 h", "setting": "[1]", "value": 2.3},
      {"measurement": "inhibition", "setting": "[2]", "value": "Active"},
      {"measurement": "Kp at 0.6 h", "setting": "[3]", "value": 4.2},
      {"measurement": "pIC50", "setting": "[4]", "value": "< 6.00"},
      {"measurement": "inhibition", "setting": "[5]", "value": "Active"},
      {"measurement": "concentration at 0.6 h", "setting": "[6]", "value": 12, "unit": "nM"},
      {"measurement": "concentration at 0.6 h", "setting": "[7]", "value": 2300, "unit": "nM"},
      {"measurement": "pIC50", "setting": "Substance-K receptor", "value": "< 6.00"},
      {"measurement": "pIC50", "setting": "[8]", "value": 8.70},
      {"measurement": "pIC50", "setting": "[9]", "value": 9.00},
      {"measurement": "concentration at 0.6 h", "setting": "[10]", "value": 210, "unit": "nM"},
      {"measurement": "concentration at 0.6 h", "setting": "[11]", "value": 4300, "unit": "nM"}
    ]}
  ]
}
